{"source": "PubChem BioAssay AID1556", "about": "(The Scripps Research Institute Molecular Screening Center, 2009)", "note": "Out of some 290,000 compounds screened, about 1,300 (0.45%) were called active. This excerpt belongs to a sample that is enriched for actives. Unmarked numbers belong to inactive results.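 How the source made its calls: active means inhibition above the mean plus 3 SD of all compounds in the same screening run (cut at about 4.5% in these data); inactive means the rest.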", "data": [{"test_system": "metallo-beta-lactamase IMP-1 (Pseudomonas aeruginosa)", "test": "inhibition of IMP-1 nitrocefin hydrolysis – biochemical, epi-absorbance readout, Pseudomonas aeruginosa enzyme, primary screen (AID 1556);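 further: 0% = IMP-1 with DMSO and 100% = DMSO wells lacking enzyme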", "settings": "purified IMP-1, nitrocefin hydrolysis, epi-absorbance fluorescence; at 5.6 µM; stronger effect = higher value", "summary_of_the_method": "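System: purified IMP-1; amount: IMP-1 0.2 nM before substrate addition; compound: single dose, 5.6 µM; times: 25 °C, 15 min preincubation, 25 min reaction; signal: Epi-absorbance via hydrolysed-nitrocefin quenching of white-plate fluorescence, 480/530 nm, EDTA stop; benchmarks: DMSO with and without IMP-1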", "values": [{"smiles": "CCN1C(=O)C(=Cc2c(C)n(CC(=O)NCC3CCCO3)c3ccccc23)C(=O)N(CC)C1=S", "note": "(stereo not given)", "inhibition": "20% (active)"}, {"smiles": "CC1(C)C(c2ccccc2)=NC(c2cccnc2)=[N+]1[O-]", "inhibition": "-4.75%"}, {"smiles": "CCCCn1c(=O)c(C(=O)Nc2ccccc2Cl)c(O)c2ccccc21", "inhibition": "-1.42%"}, {"smiles": "C[N+]12CN3CN(CN(C3)C1)C2", "inhibition": "5.56% (active)"}, {"smiles": "Cc1cccc(OP(=O)(Oc2cccc(C)c2)OC(c2ccccc2)C(F)(F)F)c1", "note": "(stereo not given)", "inhibition": "-4.97%"}, {"smiles": "COc1cc2nc(N3CCN(C(=O)[C@@H]4CCCO4)CC3)nc(N)c2cc1OC", "inhibition": "-4.21%"}, {"smiles": "Clc1ccc2nc3c(c(-c4ccccc4)c2c1)CNCC3", "inhibition": "-2.18%"}, {"smiles": "CCOC(=O)C1SC2(C(F)(F)C(F)F)CC1(O)c1c(c(OC)c3occc3c1OC)O2", "note": "(stereo not given)", "inhibition": "-3.5%"}, {"smiles": "Cc1ccc(C)c(NC2=NCCCS2)c1", "inhibition": "-1.87%"}, {"smiles": "O=C(O)c1ccccc1NC(=O)C1C2CCC(O2)C1C(=O)O", "note": "(stereo not given)", "inhibition": "-2.48%"}]}]}
